17 molecules from ChEMBL document CHEMBL4428107 (Bioorg Med Chem, 2016) can be followed below.

In one data set the target is Histone deacetylase 2 (Homo sapiens, UniProt Q92769). Put plainly: Inhibition of full length recombinant human HDAC2 expressed in baculovirus expression system using fluorogenic peptide RHKK(Ac) as substrate by fluorescence assay.
The subject of a further data set is HCT-116. As to the kind of experiment: Antiproliferative activity against human HCT116 cells assessed as reduction in cell viability after 72 hrs by MTS-PMS assay. Type of data set: functional. To be noted: Homo sapiens, HCT-116, 72 h. The essentials:
(§1)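 MTS-PMS viability test. Cells were seeded at 3,000/well and left 24 h at 37 °C, 5% CO2, then exposed to compound for 72 h. Screening was at 50 μM for HCT116 and MCF-7 and […], with final DMSO ≤1%. MTS:PMS was mixed 20:1, added for 3 h, and absorbance read at 490 nm. At least two independent runs were done, each in triplicate.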

The subject of a further data set is MCF7. Put plainly: Antiproliferative activity against human MCF7 cells assessed as reduction in cell viability after 72 hrs by MTS-PMS assay. To be noted: MCF7, 72 h.
The subject of the next data set is MDA-MB-231. Put plainly: Antiproliferative activity against human MDA-MB-231 cells assessed as reduction in cell viability after 72 hrs by MTS-PMS assay. Type of data set: functional. The conditions noted are these: MDA-MB-231, 72 h. Put shortly:
as §1

A further data set deals with MOLT-4. Put plainly: Antiproliferative activity against human MOLT4 cells assessed as reduction in cell viability after 70 hrs by Quanti-blue assay. The conditions noted are these: Homo sapiens, MOLT-4, 70 h. Type of data set: functional. The essentials: (§2)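 Quanti-Blue viability kit. HuT-78 and Molt-4 cells were grown in RPMI-1640 and seeded at 10^5 cells/mL. Compounds were screened at 50 μM for 70 h, with detection reagent present for the final 2 h. Fluorescence was read at ex 530/em 590 nm. IC50 from dose-response came from linear regression. Three independent runs.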

The next data set deals with HuT78. As to the kind of experiment: Antiproliferative activity against human HUT78 cells assessed as reduction in cell viability after 70 hrs by Quanti-blue assay. Type of data set: functional. The conditions noted are these: Homo sapiens, HuT78, 70 h. Put shortly:
as §2

A short description of data set [1]: Antiproliferative activity against human PBMC assessed as reduction in cell viability after 70 hrs by Quanti-blue assay. Type of data set: cell-based. Put shortly:
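QB fluorescence viability assay; hPBMCs purified by density centrifugation from purchased human blood, stored frozen, resuspended in RPMI-1640 with 10% heat-inactivated FBS, HEPES, pyruvate, non-essential amino acids and BME; seeded at 10^6 cells/mL. Compounds at 50 μM, 70 h plus 2 h with detection reagent; λex 530/λem 590 nm. Three independent repeats.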

Data set [2] can be described thus: Immunomodulatory activity in human TALL-104 cells assessed as effect on degranulation by measuring augmentation of CD3-stimulated anti-LAMP fluorescence at 100 uM preincubated for 30 mins followed by anti-LAMP addition and incubated for 50 mins in the dark by flow cytometric analysis relative to control. Type of data set: functional.

Histone deacetylase 2, sequence (Q92769 whole entry): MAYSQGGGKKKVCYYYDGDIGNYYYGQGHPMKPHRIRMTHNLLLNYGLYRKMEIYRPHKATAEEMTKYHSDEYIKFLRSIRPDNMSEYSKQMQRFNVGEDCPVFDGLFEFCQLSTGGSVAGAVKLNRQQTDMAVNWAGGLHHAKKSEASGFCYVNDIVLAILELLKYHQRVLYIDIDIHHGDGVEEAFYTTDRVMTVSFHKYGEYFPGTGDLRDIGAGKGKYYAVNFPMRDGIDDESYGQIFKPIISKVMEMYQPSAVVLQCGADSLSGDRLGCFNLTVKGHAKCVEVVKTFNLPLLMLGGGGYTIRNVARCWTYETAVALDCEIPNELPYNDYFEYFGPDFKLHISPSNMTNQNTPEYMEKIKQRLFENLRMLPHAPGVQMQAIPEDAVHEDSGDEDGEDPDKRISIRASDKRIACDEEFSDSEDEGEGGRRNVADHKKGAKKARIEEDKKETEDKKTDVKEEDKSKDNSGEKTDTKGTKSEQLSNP

As for `C=CCOC(=O)NCCCC(=O)NCCc1ccccc1`, the IC50 on Histone deacetylase 2 is over 1 µM. Also, the GI50 with HCT-116, in the data set with MCF7, with MDA-MB-231, with MOLT-4 and with HuT78 was over 50 µM each time. Also, in data set [1], the GI50 at 70 h is over 50 µM. In addition, in data set [2], the Activity is given as 87%.

Regarding `CCOC(=O)NCCCCCC(=O)NCCc1ccccc1`, the IC50 at Histone deacetylase 2 is over 1 µM. The GI50 with HCT-116, in the data set on MCF7, in the data set on MDA-MB-231, in the data set on MOLT-4 and in the data set with HuT78 was over 50 µM in each case. Also, in data set [1], the GI50 at 70 h was over 50 µM. The Activity in data set [2] came to 98%.

Take `CCOC(=O)NCCCC(=O)NCCC(C)C`: at Histone deacetylase 2, the IC50 is over 1 µM. In addition, the GI50 with HCT-116, with MCF7, in the data set on MDA-MB-231, with MOLT-4 and with HuT78 was over 50 µM in each case. Further, in data set [1], the concentration for 50% growth inhibition (GI50) at 70 h was over 50 µM. Further, in data set [2], the Activity came to 88%.

With `CCNC(=O)NCCCC(=O)NCCc1ccccc1`, at Histone deacetylase 2, the IC50 is over 1 µM. The GI50 with HCT-116, in the data set with MCF7, in the data set with MDA-MB-231, in the data set with MOLT-4 and with HuT78 was over 50 µM each time. The GI50 at 70 h in data set [1] is over 50 µM. Moreover, the Activity in data set [2] is listed as 106%.

As to `COC(=O)NCCCC(=O)NCCc1ccccc1`, the IC50 on Histone deacetylase 2 was over 1 µM. Further, the GI50 in the data set on HCT-116, with MCF7, in the data set with MDA-MB-231, in the data set on MOLT-4 and in the data set with HuT78 was over 50 µM in each case. In data set [1], the GI50 at 70 h was over 50 µM. Moreover, the Activity in data set [2] stood at 81%.

Turning to `C#CCOC(=O)NCCCC(=O)NCCc1ccccc1`, at Histone deacetylase 2, the IC50 was over 1 µM. Further, the GI50 in the data set with HCT-116, with MCF7, in the data set on MDA-MB-231, in the data set with MOLT-4 and with HuT78 was over 50 µM throughout. Further, in data set [1], the GI50 at 70 h is over 50 µM. The Activity in data set [2] worked out at 105%.

`CCOC(=O)NCCCCC(=O)NCc1ccccc1`: the IC50 at Histone deacetylase 2 is over 1 µM. The GI50 in the data set with HCT-116, with MCF7, in the data set with MDA-MB-231, in the data set on MOLT-4 and with HuT78 was over 50 µM in each case. Further, the GI50 at 70 h in data set [1] is over 50 µM. Besides, the Activity in data set [2] came out at 93%.

As to `CCOC(=O)NCC(=O)NCCCCc1ccccc1`, the IC50 on Histone deacetylase 2 is over 1 µM. The GI50 with HCT-116, with MCF7, in the data set with MDA-MB-231, with MOLT-4 and in the data set with HuT78 was over 50 µM in each case. In data set [1], the GI50 at 70 h is over 50 µM. Moreover, the Activity in data set [2] amounted to 81%.

As for `CCOC(=O)NCC(=O)NCCc1ccccc1`, at Histone deacetylase 2, the IC50 is over 1 µM. Also, the GI50 in the data set with HCT-116, in the data set on MCF7, with MDA-MB-231, in the data set with MOLT-4 and with HuT78 was over 50 µM throughout. For the same molecule, the GI50 at 70 h in data set [1] is over 50 µM. Further, the Activity in data set [2] worked out at 86%.

Consider `CC(=O)SCCC(=O)NCCCC(=O)NCCc1ccccc1`, for which, on Histone deacetylase 2, the IC50 was over 1 µM. In addition, the GI50 in the data set with HCT-116, in the data set on MCF7, in the data set on MDA-MB-231, in the data set on MOLT-4 and in the data set on HuT78 was over 50 µM each time. Further, the GI50 at 70 h in data set [1] is over 50 µM. Besides, the Activity in data set [2] was 77%.

Take `CCCC(=O)NCCCC(=O)NCCc1ccccc1`: the IC50 on Histone deacetylase 2 was over 1 µM. Besides, the GI50 in the data set on HCT-116, with MCF7, in the data set with MDA-MB-231, with MOLT-4 and with HuT78 was over 50 µM each time. In addition, the GI50 at 70 h in data set [1] is over 50 µM. Further, the Activity in data set [2] came to 101%.

Regarding `CCOC(=S)NCCCC(=O)NCCc1ccccc1`, the half-inhibitory concentration (IC50) on Histone deacetylase 2 is over 1 µM. For the same molecule, the GI50 in the data set with HCT-116, in the data set with MCF7, with MDA-MB-231, in the data set on MOLT-4 and with HuT78 was over 50 µM each time. The GI50 at 70 h in data set [1] is over 50 µM. In addition, the Activity in data set [2] turned out to be 105%.

On to `CCNC(=O)OCCCC(=O)NCCc1ccccc1`, for which the IC50 at Histone deacetylase 2 is over 1 µM. Further, the GI50 in the data set with HCT-116, in the data set with MCF7, in the data set with MDA-MB-231, with MOLT-4 and with HuT78 was over 50 µM throughout. In addition, the GI50 at 70 h in data set [1] was over 50 µM. In data set [2], the Activity is 100%.

Turning to `CCOC(=O)NCCCC(=O)Nc1ccc(CO[Si](C)(C)C(C)(C)C)cc1`, the IC50 on Histone deacetylase 2 is over 1 µM. Further, the GI50 is over 50 µM in the data set on HCT-116; 23.7 µM in the data set with MCF7; over 50 µM in the data set with MDA-MB-231; over 50 µM in the data set with MOLT-4; over 50 µM in the data set with HuT78. The 50% growth inhibitory concentration (GI50) at 70 h in data set [1] was over 50 µM. In addition, the Activity in data set [2] is listed as 126%.

Regarding `CCOC(=O)NCCCC(=O)NCCc1ccc(Cl)cc1`, on Histone deacetylase 2, the IC50 was over 1 µM. In addition, the GI50 in the data set with HCT-116, in the data set with MCF7, with MDA-MB-231, with MOLT-4 and in the data set with HuT78 was over 50 µM each time. Moreover, the GI50 at 70 h in data set [1] is over 50 µM. In addition, the Activity in data set [2] is listed as 85%.

With `CCCOC(=O)NCCCC(=O)NCCc1ccccc1`, at Histone deacetylase 2, the IC50 was over 1 µM. Moreover, the GI50 in the data set on HCT-116, with MCF7, with MDA-MB-231, in the data set on MOLT-4 and in the data set with HuT78 was over 50 µM in each case. Also, the GI50 at 70 h in data set [1] is over 50 µM. The Activity in data set [2] was determined as 94%.

In the case of `CC(C)(C)OC(=O)NCCCC(=O)NCCc1ccccc1`, on Histone deacetylase 2, the IC50 is over 1 µM. In addition, the GI50 in the data set on HCT-116, in the data set on MCF7, with MDA-MB-231, in the data set with MOLT-4 and with HuT78 was over 50 µM throughout. Moreover, the GI50 at 70 h in data set [1] is over 50 µM. The Activity in data set [2] is on record as 82%.
